Measured values published in paper PMC2635573 (Molecular pharmacology, 2008).
Where two headings read alike, the source gives them in different places. Non-standard residues stand in square brackets, D forms with d. Residues, ends and D or L forms follow the SMILES beside them. *: point of attachment. X1 = COC1=CC(=O)N(C(=O)[C@@H](O*)C(C)C)[C@H]1Cc1ccccc1; NMe2Val = CC(C)[C@@H](C(=O)*)N(C)C; NMeV = CN[C@H](C(=O)O)C(C)C; Cbz = O=C(OCc1ccccc1)*; NHtBu = CC(C)(C)N*

How the values were obtained:
P-glycoprotein = settings: ref Aherne et al., 1996; cited from earlier work
[1] = molecular target: purified bovine brain tubulin (Bos taurus, UniProt P81947+Q6B856); experiment: Inhibition of tubulin assembly; format: biochemical
[2] = test system: Burkitt lymphoma CA46 cells; experiment: Inhibition of growth of CA46 cells; format: cell-based, human
How it was run: (§1)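 Suspension lines were grown in RPMI 1640 with 5% fetal bovine serum (10% for CA46) at 37°C in humidified 5% CO₂. Test compound was added in DMSO (0.1% final) at varying concentrations. Growth was measured as cell number with a particle counter, and the IC₅₀ was derived from it.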

CCRF-CEM leukemia cells = experiment: cells; format: cell-based, human; settings: for -fold difference in IC50 (+ BCPP versus − BCPP) / IC50: 24 h; for IC50: read-out: IC50 − BCPP
SR cells [3] = experiment: [^3H]Tasidotin uptake and metabolism, SR cells; format: in vitro ADME, human; settings: 0.1 μM [^3H]tasidotin, 16 h
How it was run: (§2)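 Log-phase cells at ~10⁶ cells/ml were given 0.1 μM [³H]test compound for 16 h (CA46 also 5 min). Cells were centrifuged, washed twice in PBS pH 7.2 and sonicated in water. Extracts were boiled 5 min, clarified, and precipitated with 3 volumes of ethanol. Radiolabel and protein were measured in supernatants and pellets. Supernatants in 0.1% TFA were run on C18 HPLC (10–60% acetonitrile, 10 min, 40°C) with in-line radioactivity detection and peak areas. Pellet label was taken as protein-incorporated proline.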

K-562 cells [4] = experiment: Inhibition of cell growth, K-562 cells; format: cell-based, human; settings: mean ± S.D.
How it was run: as §1

RPMI-8226 cells [5] = experiment: Inhibition of cell growth, RPMI-8226 cells; format: cell-based, human; settings: mean ± S.D.
How it was run: as §1

[6] = test system: SR, CCRF-CEM, and HL-60 (TB)
[7] = test system: CA46 Burkitt lymphoma cells; experiment: [^3H]Tasidotin uptake and metabolism, CA46 cells; format: in vitro ADME, human; settings: 0.1 μM [^3H]tasidotin
[8] = test system: CA46, K-562, MOLT-4, and RPMI-8226; settings: less sensitive cell lines, 0.1 μM [^3H]tasidotin, 16 h
CCRF-CEM cells [9] = experiment: [^3H]Tasidotin uptake and metabolism, CCRF-CEM cells; format: in vitro ADME, human; settings: 0.1 μM [^3H]tasidotin, 16 h
How it was run: as §2

K-562 cells [10] = experiment: [^3H]Tasidotin uptake and metabolism, K-562 cells; format: in vitro ADME, human; settings: 0.1 μM [^3H]tasidotin, 16 h
How it was run: as §2

[11] = test system: SR, CCRF-CEM, and HL-60 (TB); remark: listed apart in the source
NCI/ADR-RES = settings: multidrug resistant, P-glycoprotein expressing
MOLT-4 cells [12] = experiment: [^3H]Tasidotin uptake and metabolism, MOLT-4 cells; format: in vitro ADME, human; settings: 0.1 μM [^3H]tasidotin, 16 h
How it was run: as §2

MOLT-4 cells [13] = experiment: Inhibition of cell growth, MOLT-4 cells; format: cell-based, human; settings: mean ± S.D.
How it was run: as §1

HL-60 (TB) cells [14] = test system: HL-60 (TB) cells
SR cells [15] = experiment: Inhibition of cell growth, SR cells; format: cell-based, human; settings: mean ± S.D.
How it was run: as §1

HL-60 (TB) cells [16] = test system: HL-60 (TB) cells; remark: listed apart in the source
[17] = test system: CA46, K-562, MOLT-4, and RPMI-8226
CCRF-CEM cells [18] = experiment: Inhibition of cell growth, CCRF-CEM cells; format: cell-based, human; settings: mean ± S.D.
How it was run: as §1

RPMI-8226 cells [19] = experiment: [^3H]Tasidotin uptake and metabolism, RPMI-8226 cells; format: in vitro ADME, human; settings: 0.1 μM [^3H]tasidotin, 16 h
How it was run: as §2

[20] = read-out: IC50 Growth of CA46 Cells, 48-h incubation at 37°C, increase in cell number
[21] = 16 h, % of supernatant radiolabel

Sequence of purified bovine brain tubulin (P81947 whole entry): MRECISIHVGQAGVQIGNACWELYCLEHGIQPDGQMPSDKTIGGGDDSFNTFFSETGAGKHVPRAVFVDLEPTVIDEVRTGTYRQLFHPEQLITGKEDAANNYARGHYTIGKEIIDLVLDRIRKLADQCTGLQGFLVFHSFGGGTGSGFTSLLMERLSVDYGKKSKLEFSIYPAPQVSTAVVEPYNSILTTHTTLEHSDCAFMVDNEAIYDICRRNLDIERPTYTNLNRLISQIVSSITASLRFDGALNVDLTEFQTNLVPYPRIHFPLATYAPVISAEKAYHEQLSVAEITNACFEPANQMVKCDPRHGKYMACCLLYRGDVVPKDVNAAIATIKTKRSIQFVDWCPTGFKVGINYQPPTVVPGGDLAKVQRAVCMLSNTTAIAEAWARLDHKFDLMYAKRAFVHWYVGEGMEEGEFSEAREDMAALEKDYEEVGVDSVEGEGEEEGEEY
Sequence of purified bovine brain tubulin (Q6B856 whole entry): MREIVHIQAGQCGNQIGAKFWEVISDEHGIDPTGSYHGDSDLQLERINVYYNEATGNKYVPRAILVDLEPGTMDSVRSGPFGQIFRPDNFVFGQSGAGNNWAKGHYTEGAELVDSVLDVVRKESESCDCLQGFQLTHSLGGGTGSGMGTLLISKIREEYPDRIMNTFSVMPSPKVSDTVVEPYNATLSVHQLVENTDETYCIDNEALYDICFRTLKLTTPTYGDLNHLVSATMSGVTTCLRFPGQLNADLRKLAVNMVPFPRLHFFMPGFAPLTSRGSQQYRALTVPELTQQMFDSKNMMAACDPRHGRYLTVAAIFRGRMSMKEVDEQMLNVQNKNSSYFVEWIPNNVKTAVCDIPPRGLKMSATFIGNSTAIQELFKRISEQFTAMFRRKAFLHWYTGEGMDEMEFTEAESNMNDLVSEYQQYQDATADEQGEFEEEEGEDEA

Question: Which results are given for `COC1=CC(=O)N(C(=O)[C@@H](OC(=O)[C@@H]2CCCN2C(=O)[C@@H]2CCCN2C(=O)[C@H](C(C)C)N(C)C(=O)[C@@H](NC(=O)[C@H](C(C)C)N(C)C)C(C)C)C(C)C)[C@H]1Cc1ccccc1` [Dolastatin 15, reference compound] (NMe2Val-V[NMeV]PP-X1)?
Answer: P-glycoprotein substrate (P-glycoprotein): P-glycoprotein substrate; IC50 [1]: 5600 ± 900 nM; IC50 [2, 20]: 3 nM

Question: Which results are given for `CN(Cc1cnc2nc(N)nc(N)c2n1)c1ccc(C(=O)N[C@@H](CCC(=O)O)C(=O)O)cc1` [Methotrexate]?
Answer: Effect of BCPP on the inhibition of CCRF-CEM cell growth by the drug (CCRF-CEM leukemia cells; CCRF-CEM cells, 12.5 μM BCPP): no effect; -fold difference in IC50 (+ BCPP versus − BCPP) (CCRF-CEM leukemia cells; CCRF-CEM cells, 12.5 μM BCPP): 1.1 -fold; IC50 (CCRF-CEM leukemia cells; Homo sapiens, CCRF-CEM): 7.3 ± 0.8 nM

Question: What does the source list for `CC(C)[C@H](NC(=O)[C@H](C(C)C)N(C)C)C(=O)N(C)[C@H](C(=O)N1CCC[C@H]1C(=O)N1CCC[C@H]1C(=O)NC(C)(C)C)C(C)C` [Tasidotin] (NMe2Val-V[NMeV]PP-NHtBu)?
Answer: Free Proline in Supernatant (SR cells [3]): 5.0 fmol / μg cell protein; Proline from Pellets (SR cells [3]): 9.8 fmol / μg cell protein; Total Proline in Supernatant (All Forms) (SR cells [3]): 51 ± 9%; Total Tasidotin-Derived Proline (Total Tasidotin Uptake) (SR cells [3]): 20 ± 5 fmol / μg cell protein; Free Proline in Supernatant (SR cells [3]; % of supernatant radiolabel): 49%; Proline in P5 in Supernatant (SR cells [3]; % of supernatant radiolabel): 51 ± 7%; IC50 (K-562 cells [4]): 230 ± 30 nM; -fold difference in IC50 (+ BCPP versus − BCPP) (CCRF-CEM leukemia cells; CCRF-CEM cells, 12.5 μM BCPP): 30 -fold; IC50 (CCRF-CEM leukemia cells; CCRF-CEM cells, without BCPP, cell number): 40 ± 10 nM; IC50 (RPMI-8226 cells [5]): 300 ± 20 nM; Intracellular P5 [6]: 5.2-7.7 fmol/μg cell protein; Share of total uptake as P5, average [6]: 29%; Share of total uptake as proline, average [6]: 71%; Soluble intracellular radiolabel remaining as tasidotin ([7]; 5 min): Approximately 48%; Soluble intracellular radiolabel with the mobility of P5 ([7]; 5 min): approximately 17%; Soluble radiolabel that had undergone further metabolism (unbound proline peak) ([7]; 5 min): approximately 35%; Free Proline in Supernatant ([7]; 16 h): 2.8 fmol / μg cell protein; Proline from Pellets ([7]; 16 h): 7.1 fmol / μg cell protein; Total Proline in Supernatant (All Forms) ([7]; 16 h): 41 ± 1%; Total Tasidotin-Derived Proline (Total Tasidotin Uptake) ([7]; 16 h): 12 ± 0.6 fmol / μg cell protein; Free Proline in Supernatant [7, 21]: 58%; Proline in P5 in Supernatant [7, 21]: 42 ± 10%; Radiolabel in the unbound proline peak ([7]; 96 h): approximately 38%; Radiolabel remaining as tasidotin ([7]; 96 h): approximately 6%; Total radiolabel with the mobility of P5 ([7]; 96 h): approximately 56%; Share of total uptake as P5, average [8]: 16%; Share of total uptake as proline, average [8]: 84%; Total uptake, average [8]: 12 fmol/μg of cell protein; Free Proline in Supernatant (CCRF-CEM cells [9]): 11.5 fmol / μg cell protein; Total Proline in Supernatant (All Forms) (CCRF-CEM cells [9]): 52 ± 4%; Total Tasidotin-Derived Proline (Total Tasidotin Uptake) (CCRF-CEM cells [9]): 24 ± 9 fmol / μg cell protein; Free Proline in Supernatant (CCRF-CEM cells [9]; % of supernatant radiolabel): 48%; Proline in P5 in Supernatant (CCRF-CEM cells [9]; % of supernatant radiolabel): 62 ± 10%; Free Proline in Supernatant (K-562 cells [10]): 4.2 fmol / μg cell protein; Proline from Pellets (K-562 cells [10]): 9.0 fmol / μg cell protein; Total Proline in Supernatant (All Forms) (K-562 cells [10]): 42 ± 9%; Total Tasidotin-Derived Proline (Total Tasidotin Uptake) (K-562 cells [10]): 15.5 ± 2 fmol / μg cell protein; Free Proline in Supernatant (K-562 cells [10]; % of supernatant radiolabel): 64%; Proline in P5 in Supernatant (K-562 cells [10]; % of supernatant radiolabel): 36 ± 6%; IC50 [1]: 10000 ± 400 nM; Fold less active as inhibitor of tubulin assembly than dolastatin 10 ([1]; ratio of tubulin assembly IC50 values): more than 12 -fold; IC50 [11]: 20 to 36 nM; IC50 (NCI/ADR-RES): > 1000 nM; Free Proline in Supernatant (MOLT-4 cells [12]): 3.5 fmol / μg cell protein; Proline from Pellets (MOLT-4 cells [12]): 7.0 fmol / μg cell protein; Total Proline in Supernatant (All Forms) (MOLT-4 cells [12]): 46 ± 7%; Total Tasidotin-Derived Proline (Total Tasidotin Uptake) (MOLT-4 cells [12]): 13 ± 3 fmol / μg cell protein; Free Proline in Supernatant (MOLT-4 cells [12]; % of supernatant radiolabel): 59%; Proline in P5 in Supernatant (MOLT-4 cells [12]; % of supernatant radiolabel): 41 ± 9%; IC50 ([2]; CA46 cells (Table 2), mean ± S.D.): 100 ± 5 nM; IC50 [2, 20]: 100 ± 5 nM; IC50 (MOLT-4 cells [13]): 230 ± 30 nM; IC50 (HL-60 (TB) cells [14]): 36 ± 6 nM; IC50 (SR cells [15]): 20 ± 1 nM; IC50 (HS 578-T line): 200 nM; Proline from Pellets (HL-60 (TB) cells [16]): 12.4 fmol / μg cell protein; Total Proline in Supernatant (All Forms) (HL-60 (TB) cells [16]): 54 ± 10%; Total Tasidotin-Derived Proline (Total Tasidotin Uptake) (HL-60 (TB) cells [16]): 27 ± 3 fmol / μg cell protein; IC50 [17]: 100 to 300 nM; IC50 (CCRF-CEM cells [18]): 30 ± 7 nM; IC50 (MDA-MB-435 line): 4 nM; Free Proline in Supernatant (RPMI-8226 cells [19]): 1.6 fmol / μg cell protein; Proline from Pellets (RPMI-8226 cells [19]): 5.8 fmol / μg cell protein; Total Proline in Supernatant (All Forms) (RPMI-8226 cells [19]): 31 ± 5%; Total Tasidotin-Derived Proline (Total Tasidotin Uptake) (RPMI-8226 cells [19]): 8.4 ± 3 fmol / μg cell protein; Free Proline in Supernatant (RPMI-8226 cells [19]; % of supernatant radiolabel): 61%; Proline in P5 in Supernatant (RPMI-8226 cells [19]; % of supernatant radiolabel): 39 ± 5%

Question: Which results are given for `COc1ccc(/C=C\c2cc(OC)c(OC)c(OC)c2)cc1O` [Combretastatin A-4]?
Answer: Effect of BCPP on the inhibition of CCRF-CEM cell growth by the drug (CCRF-CEM leukemia cells; CCRF-CEM cells, 12.5 μM BCPP): no effect; -fold difference in IC50 (+ BCPP versus − BCPP) (CCRF-CEM leukemia cells; CCRF-CEM cells, 12.5 μM BCPP): 0.8 -fold; IC50 (CCRF-CEM leukemia cells; Homo sapiens, CCRF-CEM): 2.3 ± 0.3 nM

Question: With `CC[C@H](C)[C@@H]([C@@H](CC(=O)N1CCC[C@H]1[C@H](OC)[C@@H](C)C(=O)N[C@@H](Cc1ccccc1)c1nccs1)OC)N(C)C(=O)[C@@H](NC(=O)[C@H](C(C)C)N(C)C)C(C)C` [Dolastatin 10, reference compound] as the compound, how does the IC50 [1] read?
Answer: Its IC50 is 800 ± 100 nM.

Question: What about the IC50 [2, 20] of the same compound?
Answer: The IC50 was 0.03 nM.

Question: With `O=C[C@@H]1CCCN1C(=O)[C@@H]1CCCN1C(=O)OCc1ccccc1` [BCPP, N-benzyloxycarbonylprolylprolinal] (Cbz-Pro-Pro-aldehyde) as the compound, how does the “Effect of BCPP itself on the growth of the cells” value (CCRF-CEM leukemia cells; CCRF-CEM cells, 12.5 μM BCPP) read?
Answer: Its value is “negligible effects”.
